Data from ChEMBL document CHEMBL1255169, “Synthesis, structure-affinity relationships, and radiolabeling of selective high-affinity 5-HT4 receptor ligands as prospective imaging probes for positron emission tomography” (J Med Chem, 2010).
Calls of active or inactive are those of the source. The calls are words filed in the database; no cut-off is given here.

Legend:
[1] = biological target: T1, 5-hydroxytryptamine receptor 4 (Homo sapiens, UniProt Q13639); assay: Displacement of [3H]GR113808 from human recombinant 5HT4 receptor expressed in HEK293 cells; type: cell-based
[2] = biological target: T1, 5-hydroxytryptamine receptor 4; assay: Inverse agonist activity at 5HT4 receptor expressed in HEK293/L9 cells by cAMP assay; type: functional, cell-based
[3] = biological target: T1, 5-hydroxytryptamine receptor 4; assay: Agonist activity at 5HT4 receptor expressed in HEK293/L9 cells by cAMP assay; type: functional, cell-based
[4] = biological target: T1, 5-hydroxytryptamine receptor 4; assay: Antagonist activity at 5HT4 receptor expressed in HEK293/L9 cells by cAMP assay; type: functional, cell-based
[5] = biological target: 5-hydroxytryptamine receptor 4 (Cavia porcellus, UniProt O70528); assay: Displacement of [3H]GR113808 from 5HT4 receptor in guinea pig striatal membranes; type: cell membranes, Striatum, Membrane
D(2) dopamine receptor = D(2) dopamine receptor (Rattus norvegicus, UniProt P61169); assay: Binding affinity to rat dopamine D2 receptor
[6] = biological target: T2, 5-hydroxytryptamine receptor 2C (Homo sapiens, UniProt P28335); assay: Binding affinity to human 5-HT2C receptor
T2 sequence (P28335 whole entry): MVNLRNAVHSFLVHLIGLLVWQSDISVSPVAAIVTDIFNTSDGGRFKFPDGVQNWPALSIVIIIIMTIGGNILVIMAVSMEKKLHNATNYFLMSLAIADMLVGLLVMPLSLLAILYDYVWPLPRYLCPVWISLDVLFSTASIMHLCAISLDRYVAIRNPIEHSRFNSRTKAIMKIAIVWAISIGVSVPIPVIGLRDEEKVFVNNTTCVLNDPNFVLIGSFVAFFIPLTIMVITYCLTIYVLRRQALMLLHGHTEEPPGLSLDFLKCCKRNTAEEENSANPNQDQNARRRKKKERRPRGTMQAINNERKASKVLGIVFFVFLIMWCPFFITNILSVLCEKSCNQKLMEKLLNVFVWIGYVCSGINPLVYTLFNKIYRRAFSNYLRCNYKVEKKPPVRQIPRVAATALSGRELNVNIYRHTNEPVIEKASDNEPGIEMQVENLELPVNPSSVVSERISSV

[7] = biological target: T3, Alpha-1B adrenergic receptor (Homo sapiens, UniProt P35368); assay: Binding affinity to human adrenergic Alpha-1B receptor
T3 sequence (P35368 whole entry): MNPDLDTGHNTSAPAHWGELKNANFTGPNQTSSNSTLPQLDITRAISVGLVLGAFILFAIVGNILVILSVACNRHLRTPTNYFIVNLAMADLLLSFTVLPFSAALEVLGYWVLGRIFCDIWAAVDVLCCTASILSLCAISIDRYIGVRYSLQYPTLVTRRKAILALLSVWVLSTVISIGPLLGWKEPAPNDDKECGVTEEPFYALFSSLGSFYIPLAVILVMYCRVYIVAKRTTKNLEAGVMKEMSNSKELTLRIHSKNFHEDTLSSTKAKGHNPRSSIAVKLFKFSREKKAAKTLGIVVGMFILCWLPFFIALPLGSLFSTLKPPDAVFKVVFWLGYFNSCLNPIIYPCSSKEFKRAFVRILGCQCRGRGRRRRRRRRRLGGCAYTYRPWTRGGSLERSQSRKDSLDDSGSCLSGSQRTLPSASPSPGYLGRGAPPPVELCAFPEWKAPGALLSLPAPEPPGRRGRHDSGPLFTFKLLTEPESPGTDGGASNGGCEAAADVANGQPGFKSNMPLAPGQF

[8] = biological target: 5-hydroxytryptamine receptor 1D (Homo sapiens, UniProt P28221); assay: Binding affinity to human 5-HT1D receptor
[9] = biological target: 5-hydroxytryptamine receptor 2B (Homo sapiens, UniProt P41595); assay: Binding affinity to human 5-HT2B receptor
[10] = biological target: T4, Alpha-2C adrenergic receptor (Homo sapiens, UniProt P18825); assay: Binding affinity to human adrenergic Alpha-2C receptor
T4 sequence (P18825 whole entry): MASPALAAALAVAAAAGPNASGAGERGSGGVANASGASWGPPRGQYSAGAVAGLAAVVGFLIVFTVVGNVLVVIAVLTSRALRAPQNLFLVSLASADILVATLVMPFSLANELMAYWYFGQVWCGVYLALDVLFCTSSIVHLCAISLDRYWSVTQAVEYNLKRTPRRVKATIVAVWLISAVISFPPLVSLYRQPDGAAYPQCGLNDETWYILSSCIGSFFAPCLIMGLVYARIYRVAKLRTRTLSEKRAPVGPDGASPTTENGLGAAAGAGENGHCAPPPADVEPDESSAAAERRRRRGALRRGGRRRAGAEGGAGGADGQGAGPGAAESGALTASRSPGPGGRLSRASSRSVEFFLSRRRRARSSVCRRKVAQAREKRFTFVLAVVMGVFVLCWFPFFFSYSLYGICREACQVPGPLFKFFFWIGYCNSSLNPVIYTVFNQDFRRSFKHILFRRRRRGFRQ

[11] = biological target: Sigma non-opioid intracellular receptor 1 (Rattus norvegicus, UniProt Q9R0C9); assay: Binding affinity to rat sigma 1 receptor
D(3) dopamine receptor = D(3) dopamine receptor (Rattus norvegicus, UniProt P19020); assay: Binding affinity to rat dopamine D3 receptor
Histamine H3 receptor = Histamine H3 receptor (Cavia porcellus, UniProt Q9JI35); assay: Binding affinity to guinea pig histamine H3 receptor
[12] = biological target: T5, Alpha-1A adrenergic receptor (Homo sapiens, UniProt P35348); assay: Binding affinity to human adrenergic alpha1A receptor
T5 sequence (P35348 whole entry): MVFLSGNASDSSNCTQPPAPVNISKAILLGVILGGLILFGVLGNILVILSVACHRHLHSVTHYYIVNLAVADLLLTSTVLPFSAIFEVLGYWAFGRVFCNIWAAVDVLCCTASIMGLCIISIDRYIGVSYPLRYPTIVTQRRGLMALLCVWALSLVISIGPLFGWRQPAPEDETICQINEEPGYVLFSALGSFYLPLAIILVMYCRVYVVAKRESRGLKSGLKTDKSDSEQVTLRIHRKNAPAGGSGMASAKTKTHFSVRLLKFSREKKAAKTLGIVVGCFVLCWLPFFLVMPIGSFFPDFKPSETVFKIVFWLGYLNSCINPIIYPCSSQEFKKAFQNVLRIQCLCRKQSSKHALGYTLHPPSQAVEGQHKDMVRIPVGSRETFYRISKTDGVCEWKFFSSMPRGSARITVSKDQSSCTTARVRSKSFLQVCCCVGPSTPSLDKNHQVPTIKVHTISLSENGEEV

[13] = biological target: T6, Alpha-2B adrenergic receptor (Homo sapiens, UniProt P18089); assay: Binding affinity to human adrenergic alpha2B receptor
T6 sequence (P18089 whole entry): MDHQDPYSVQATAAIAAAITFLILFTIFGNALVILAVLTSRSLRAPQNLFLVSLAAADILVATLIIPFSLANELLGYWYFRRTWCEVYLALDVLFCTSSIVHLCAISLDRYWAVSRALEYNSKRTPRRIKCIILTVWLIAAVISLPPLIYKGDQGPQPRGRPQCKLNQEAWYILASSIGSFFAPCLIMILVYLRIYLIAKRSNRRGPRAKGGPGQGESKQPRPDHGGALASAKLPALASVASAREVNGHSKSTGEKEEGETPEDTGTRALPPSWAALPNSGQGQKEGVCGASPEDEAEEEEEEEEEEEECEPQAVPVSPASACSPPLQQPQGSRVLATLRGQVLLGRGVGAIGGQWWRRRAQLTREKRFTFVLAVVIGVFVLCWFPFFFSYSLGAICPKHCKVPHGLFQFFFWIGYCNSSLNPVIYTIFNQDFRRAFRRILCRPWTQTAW
How it was run: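 Radioligand binding run by the NIMH Psychoactive Drug Screening Program as part of a broad receptor and binding-site panel, which included α1A, α1B, α1D and α2A–C subtypes. Affinity is expressed as Ki.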

D(4) dopamine receptor = biological target: T7, D(4) dopamine receptor (Rattus norvegicus, UniProt P30729); assay: Binding affinity to rat dopamine D4 receptor
T7 sequence (P30729 whole entry): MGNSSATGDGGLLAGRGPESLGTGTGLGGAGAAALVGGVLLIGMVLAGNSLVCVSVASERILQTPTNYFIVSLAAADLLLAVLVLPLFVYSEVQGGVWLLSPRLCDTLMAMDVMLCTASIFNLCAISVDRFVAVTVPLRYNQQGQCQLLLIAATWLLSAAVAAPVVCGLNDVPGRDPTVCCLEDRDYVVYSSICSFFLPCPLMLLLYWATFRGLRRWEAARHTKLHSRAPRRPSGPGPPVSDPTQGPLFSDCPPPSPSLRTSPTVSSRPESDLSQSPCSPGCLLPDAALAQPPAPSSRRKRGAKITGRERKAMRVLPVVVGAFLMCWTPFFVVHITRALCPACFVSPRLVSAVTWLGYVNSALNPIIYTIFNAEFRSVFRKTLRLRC

[14] = Binding affinity to rat sigma 2 receptor

T1 sequence (Q13639 whole entry): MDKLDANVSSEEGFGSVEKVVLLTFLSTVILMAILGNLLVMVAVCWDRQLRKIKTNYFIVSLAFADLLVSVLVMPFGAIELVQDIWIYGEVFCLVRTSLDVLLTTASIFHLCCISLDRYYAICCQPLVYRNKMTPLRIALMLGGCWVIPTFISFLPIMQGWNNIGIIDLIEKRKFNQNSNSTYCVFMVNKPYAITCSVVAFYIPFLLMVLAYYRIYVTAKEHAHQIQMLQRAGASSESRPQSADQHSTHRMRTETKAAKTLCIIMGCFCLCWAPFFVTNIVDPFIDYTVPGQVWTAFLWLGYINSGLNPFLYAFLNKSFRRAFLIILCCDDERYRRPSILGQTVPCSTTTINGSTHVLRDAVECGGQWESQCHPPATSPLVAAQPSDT
Chain of 5-hydroxytryptamine receptor 4 (Cavia porcellus, UniProt O70528) (O70528 whole entry): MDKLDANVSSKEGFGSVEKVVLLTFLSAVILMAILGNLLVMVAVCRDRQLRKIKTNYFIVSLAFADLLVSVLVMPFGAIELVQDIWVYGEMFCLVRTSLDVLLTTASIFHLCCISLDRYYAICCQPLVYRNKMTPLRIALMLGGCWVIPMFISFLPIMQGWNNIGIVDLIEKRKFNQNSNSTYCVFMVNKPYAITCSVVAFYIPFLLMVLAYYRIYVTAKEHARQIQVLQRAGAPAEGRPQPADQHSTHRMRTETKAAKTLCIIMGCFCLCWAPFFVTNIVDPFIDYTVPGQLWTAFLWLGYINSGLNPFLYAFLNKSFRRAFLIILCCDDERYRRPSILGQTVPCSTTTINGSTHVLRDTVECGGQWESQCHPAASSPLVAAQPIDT
Chain of Histamine H3 receptor (Q9JI35 whole entry): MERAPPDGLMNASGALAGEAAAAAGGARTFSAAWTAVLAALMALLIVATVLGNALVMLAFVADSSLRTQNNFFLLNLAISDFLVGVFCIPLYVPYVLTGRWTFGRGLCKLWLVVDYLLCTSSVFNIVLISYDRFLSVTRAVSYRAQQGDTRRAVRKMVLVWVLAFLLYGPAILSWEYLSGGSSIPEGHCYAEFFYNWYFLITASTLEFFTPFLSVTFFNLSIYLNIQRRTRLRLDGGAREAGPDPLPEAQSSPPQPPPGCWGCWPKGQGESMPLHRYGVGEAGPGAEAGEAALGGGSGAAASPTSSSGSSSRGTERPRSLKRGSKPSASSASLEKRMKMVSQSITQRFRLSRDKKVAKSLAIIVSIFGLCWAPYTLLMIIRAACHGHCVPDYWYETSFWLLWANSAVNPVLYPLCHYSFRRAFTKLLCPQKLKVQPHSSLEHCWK
Chain of D(3) dopamine receptor (P19020 whole entry): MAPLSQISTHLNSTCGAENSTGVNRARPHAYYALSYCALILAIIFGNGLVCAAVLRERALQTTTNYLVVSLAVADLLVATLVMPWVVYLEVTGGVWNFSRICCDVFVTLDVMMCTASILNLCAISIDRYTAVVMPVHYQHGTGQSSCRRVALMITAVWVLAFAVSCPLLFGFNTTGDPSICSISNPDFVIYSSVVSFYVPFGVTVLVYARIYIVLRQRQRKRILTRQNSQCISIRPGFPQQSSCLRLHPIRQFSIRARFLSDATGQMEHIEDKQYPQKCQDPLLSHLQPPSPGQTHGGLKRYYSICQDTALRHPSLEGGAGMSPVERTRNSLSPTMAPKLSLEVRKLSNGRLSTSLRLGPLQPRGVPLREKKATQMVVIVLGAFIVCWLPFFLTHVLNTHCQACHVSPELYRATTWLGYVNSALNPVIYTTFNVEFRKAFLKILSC
Chain of D(2) dopamine receptor (P61169 whole entry): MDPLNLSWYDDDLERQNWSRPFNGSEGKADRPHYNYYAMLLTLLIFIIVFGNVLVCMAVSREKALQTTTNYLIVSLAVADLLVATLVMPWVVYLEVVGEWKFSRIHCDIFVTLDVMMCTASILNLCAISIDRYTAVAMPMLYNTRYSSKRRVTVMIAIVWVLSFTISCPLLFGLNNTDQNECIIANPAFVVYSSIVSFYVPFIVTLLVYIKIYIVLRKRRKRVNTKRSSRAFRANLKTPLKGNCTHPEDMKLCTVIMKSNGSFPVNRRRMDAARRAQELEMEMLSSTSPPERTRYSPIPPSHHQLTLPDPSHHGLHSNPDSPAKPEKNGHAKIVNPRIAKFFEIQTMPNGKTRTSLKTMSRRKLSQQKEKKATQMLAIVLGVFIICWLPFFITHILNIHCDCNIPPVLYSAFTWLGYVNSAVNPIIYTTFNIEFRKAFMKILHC
Chain of 5-hydroxytryptamine receptor 1D (P28221 whole entry): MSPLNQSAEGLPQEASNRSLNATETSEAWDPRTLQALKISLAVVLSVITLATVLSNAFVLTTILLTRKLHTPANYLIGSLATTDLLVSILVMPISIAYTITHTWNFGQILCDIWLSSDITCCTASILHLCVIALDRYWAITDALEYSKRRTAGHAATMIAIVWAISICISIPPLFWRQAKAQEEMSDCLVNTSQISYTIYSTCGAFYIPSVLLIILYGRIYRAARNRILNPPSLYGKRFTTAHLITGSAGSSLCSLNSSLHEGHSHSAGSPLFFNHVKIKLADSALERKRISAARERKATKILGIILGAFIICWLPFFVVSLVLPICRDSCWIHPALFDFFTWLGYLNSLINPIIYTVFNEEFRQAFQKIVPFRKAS
Chain of Sigma non-opioid intracellular receptor 1 (Q9R0C9 whole entry): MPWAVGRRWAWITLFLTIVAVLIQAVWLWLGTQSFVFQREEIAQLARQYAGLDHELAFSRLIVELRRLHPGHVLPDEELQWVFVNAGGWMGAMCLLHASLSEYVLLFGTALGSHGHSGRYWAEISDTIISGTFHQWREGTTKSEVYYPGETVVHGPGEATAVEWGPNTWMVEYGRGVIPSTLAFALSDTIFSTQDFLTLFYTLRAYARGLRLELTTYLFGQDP
Chain of 5-hydroxytryptamine receptor 2B (P41595 whole entry): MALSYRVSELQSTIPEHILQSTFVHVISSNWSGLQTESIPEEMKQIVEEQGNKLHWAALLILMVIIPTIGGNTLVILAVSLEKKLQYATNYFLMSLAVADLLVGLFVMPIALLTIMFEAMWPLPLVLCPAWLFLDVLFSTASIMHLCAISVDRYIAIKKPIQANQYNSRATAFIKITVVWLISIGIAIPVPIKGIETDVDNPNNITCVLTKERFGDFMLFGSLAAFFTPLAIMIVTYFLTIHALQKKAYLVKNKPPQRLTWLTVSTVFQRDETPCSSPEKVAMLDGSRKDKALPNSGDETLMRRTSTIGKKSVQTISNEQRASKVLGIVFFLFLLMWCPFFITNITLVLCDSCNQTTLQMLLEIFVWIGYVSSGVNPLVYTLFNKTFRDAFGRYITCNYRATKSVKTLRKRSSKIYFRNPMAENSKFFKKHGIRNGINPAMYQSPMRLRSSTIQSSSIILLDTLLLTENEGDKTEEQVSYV

| Ki [1] | Efficacy [2] | EC50 [3] | Ki [5] | Structure (SMILES) | also measured |
| --- | --- | --- | --- | --- | --- |
| 8660 nM |  |  |  | CCCCN1CCC(CNC(=O)c2ccc(N)c(OC)c2)CC1 |  |
| 4.5 nM | Active | 10 nM |  | CCCCN1CCC(COC(=O)c2cc(Br)c(NC)c3c2OCCO3)CC1 |  |
| 7.4 nM | Active | 20 nM |  | CCCCN1CCC(COC(=O)c2cc(I)c(NC)c3c2OCCO3)CC1 |  |
| 6.3 nM |  |  |  | CCCCN1CCC(COC(=O)c2cc(C)c(N)c3c2OCCO3)CC1 | Efficacy [4]: Active |
| 1.4 nM |  |  |  | CCCCN1CCC(COC(=O)c2ccc(N)c3c2OCCO3)CC1 | Efficacy [4]: Active |
| 17 nM |  |  | 0.901 nM | CCCN1CCC(COC(=O)c2ccc(N)c(OC)c2)CC1 |  |
| 33 nM |  |  | 0.45 nM | CCCCN1CCC(COC(=O)c2cc(C#N)c(N)c3c2OCCO3)CC1 |  |
| 2.1 nM | Active | 5.89 nM | 0.334 nM | CCCCN1CCC(COC(=O)c2cc(F)c(N)c3c2OCCO3)CC1 | Ki (D(2) dopamine receptor): 615 nM; Ki [6]: 8360 nM; Ki [7]: 9080 nM; Ki [8]: 2860 nM; Ki [9]: 168 nM; Ki [10]: 593 nM; Ki [11]: 55 nM; Ki (D(3) dopamine receptor): 1010 nM; Ki (Histamine H3 receptor): 5040 nM; Ki [12]: 87.6 nM; Ki [13]: 773 nM; Ki (D(4) dopamine receptor): 316 nM; Ki [14]: 12.9 nM |
| 9.1 nM | Active | 8.91 nM |  | CCCCN1CCC(COC(=O)c2ccc(NC)c3c2OCCO3)CC1 |  |
| 7.8 nM |  |  |  | CCCCN1CCC(COC(=O)c2cc([N+](=O)[O-])c(N)c3c2OCCO3)CC1 |  |
| 17 nM |  |  | 0.334 nM | CCCCN1CCC(COC(=O)c2ccc(N)c(OCF)c2)CC1 |  |
| 37 nM | Active | 15.8 nM |  | CCCCN1CCC(COC(=O)c2cc(C#N)c(NC)c3c2OCCO3)CC1 |  |
| 11 nM |  |  | 0.215 nM | CCCCN1CCC(COC(=O)c2ccc(N)c(OCCF)c2)CC1 |  |
|  |  |  | 0.2 nM | CCCCN1CCC(COC(=O)c2cc(I)c(N)c3c2OCCO3)CC1 |  |
| 12 nM |  |  |  | CCCCCN1CCC(COC(=O)c2ccc(N)c(OC)c2)CC1 |  |
